Data: PubChem BioAssay
The source made the active and inactive calls.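 The calls were made as follows, unless noted: active = viability at or under a set limit in both replicates, limit being median viability minus 3 SD (cut at about 48% in these data, passing the limit was not always enough); inconclusive = at or under the limit in just one replicate; inactive = at or above the limit in both replicates.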

Legend:
[1] = reducers of endogenous Her2 protein level, primary screen, SKBR3 breast tumor cells, AlphaScreen, ATP viability (AID 461;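 active = Her2 level under about 52% in both replicate screens, with viability over 70% of control, limit read from the data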;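 as to Her2 level: lower value means less Her2 protein in the cells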;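 as to viability: percent of carrier control wells set as 100% viability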); settings: 18-24 h, measured here: SKBR3 viability, ATP luminescence, at 10 µM
[2] = molecular target: Receptor tyrosine-protein kinase erbB-2 (Homo sapiens) (UniProt P04626); experiment: as above; settings: 18-24 h, at 10 µM, stronger effect = lower value
[3] = SK-BR-3 cell growth inhibitors, pilot screen, 24 h, human (AID 572;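 active = viability at or below 10% of carrier control in both of two separate runs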;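 also: compound exposure lasted between 18 and 24 h rather than exactly 24 h; 100% = carrier-treated control wells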); settings: SK-BR-3 viability, CellTiter-Glo luminescence, at 10 µM, stronger effect = lower value
[4] = HUVEC growth inhibition – cell-based, human, primary screen (AID 575;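 active = viability at or below 30% in both replicate assays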;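 also: 100% = median of untreated cell wells with 0.1% DMSO on each plate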); settings: HUVEC proliferation, CellTiter-Glo luminescence, 72 h; at 10 µM; stronger effect = lower value
Procedure, shortened: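 System: primary human umbilical vein endothelial cells; Quantity: 1250 endothelial cells in each well; Buffer or medium: supplemented EBM, 2% fetal bovine serum; Doses: one dose, 10 µM final, 0.1% DMSO; Incubation: 72 h compound incubation; Technique: ATP-based CellTiter-Glo luminescent read; Evaluation: percent of median DMSO-control luminescence; Controls: vehicle and MePR control wells.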

[5] = growth inhibitors of H69AR lung tumor, primary screen, human, duplicate replicates (AID 580); settings: H69AR lung tumor cells viability, ATP luminescence, 72 h; at 10 µM; stronger effect = lower value;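 also: 100% = mean luminescence of untreated wells and 0% = no signal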
[6] = reversal of MRP1-mediated doxorubicin resistance, pilot screen, H69AR cells, doxorubicin co-treatment (AID 601;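 active = viability loss from added drug above about 55%, and viability with drug at most 40%, in both replicates, limit read from the data, passing the limit was not always enough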); settings: CellTiter-Glo, 72 h, at 10 µM; for differential viability (reversal): stronger effect = higher value
[7] = 384-well plate pilot, post-Golgi transport modulator project, inhibition of yeast transport mutant growth (AID 636; in the data active = inhibition above about 31%); settings: absorbance 615 nm, about 18 h, stronger effect = higher value
[8] = growth suppression of yeast trafficking mutant, preliminary HTS, modulators of trafficking downstream of Golgi apparatus project, 1536-format plate, OD 615 nm (AID 637; in the data active = inhibition above about 30%); settings: yeast transport mutant growth, absorbance 615 nm, 18 h; stronger effect = higher value
[9] = H69AR cells + 2 uM doxorubicin, measured here: viability with 2 uM doxorubicin, stronger effect = lower value
[10] = H69AR cells, compound alone cytotoxicity

Receptor tyrosine-protein kinase erbB-2 (Homo sapiens), sequence (P04626 whole entry, looked up): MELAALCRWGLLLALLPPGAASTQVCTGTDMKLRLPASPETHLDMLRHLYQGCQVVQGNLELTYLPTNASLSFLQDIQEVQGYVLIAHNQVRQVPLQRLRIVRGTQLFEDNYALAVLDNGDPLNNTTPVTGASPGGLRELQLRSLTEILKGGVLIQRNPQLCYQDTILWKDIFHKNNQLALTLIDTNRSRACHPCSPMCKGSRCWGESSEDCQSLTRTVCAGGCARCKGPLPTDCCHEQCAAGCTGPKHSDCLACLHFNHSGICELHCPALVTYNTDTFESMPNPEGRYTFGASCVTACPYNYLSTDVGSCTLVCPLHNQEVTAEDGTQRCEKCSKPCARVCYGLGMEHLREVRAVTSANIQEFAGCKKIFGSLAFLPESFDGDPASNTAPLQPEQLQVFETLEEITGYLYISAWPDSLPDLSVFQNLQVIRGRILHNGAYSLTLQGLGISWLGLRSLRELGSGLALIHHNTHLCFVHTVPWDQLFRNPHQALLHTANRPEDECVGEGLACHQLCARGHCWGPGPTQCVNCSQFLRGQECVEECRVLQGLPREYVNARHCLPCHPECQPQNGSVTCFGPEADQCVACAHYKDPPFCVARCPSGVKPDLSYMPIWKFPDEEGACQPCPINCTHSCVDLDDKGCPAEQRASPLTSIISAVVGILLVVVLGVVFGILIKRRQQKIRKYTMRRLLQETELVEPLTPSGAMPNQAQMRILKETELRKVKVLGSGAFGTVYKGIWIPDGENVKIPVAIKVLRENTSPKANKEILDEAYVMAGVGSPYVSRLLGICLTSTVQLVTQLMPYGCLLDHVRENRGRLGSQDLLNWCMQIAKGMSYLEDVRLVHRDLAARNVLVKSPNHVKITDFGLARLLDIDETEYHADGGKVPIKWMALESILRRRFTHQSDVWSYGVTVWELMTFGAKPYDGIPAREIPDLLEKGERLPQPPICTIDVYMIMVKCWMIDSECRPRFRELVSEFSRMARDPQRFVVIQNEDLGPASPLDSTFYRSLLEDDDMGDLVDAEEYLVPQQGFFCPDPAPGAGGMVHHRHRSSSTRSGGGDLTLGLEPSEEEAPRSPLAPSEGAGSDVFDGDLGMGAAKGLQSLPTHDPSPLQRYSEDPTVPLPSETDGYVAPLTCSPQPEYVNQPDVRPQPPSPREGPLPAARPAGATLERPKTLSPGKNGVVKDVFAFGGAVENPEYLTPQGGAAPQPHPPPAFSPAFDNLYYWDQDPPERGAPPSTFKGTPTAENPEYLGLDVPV

| SMILES | viability [1] [%] | Her2 level [2] | viability [3] | viability [4] | viability [5] | differential viability (reversal) ([6]; H69AR cells + 2 uM doxorubicin) | viability [6, 9] [%] | viability [6, 10] [%] | inhibition [7] | inhibition [8] |
| --- | --- | --- | --- | --- | --- | --- | --- | --- | --- | --- |
| CC(=O)Nc1c(C(=O)C2CC2)oc2ccccc12 | 102 | 124% (inactive) | 102% (inactive) | 96.9% (inactive) | 90.2% (inactive) | 7.75% (inactive) | 82.5 | 90.2 | -5.33% (inactive) | -5.4% (inactive) |
| COc1cc(OC)cc(-c2nnc(SCC(=O)Nc3cc(C)on3)o2)c1 | 92.5 | 81% (inactive) | 92.5% (inactive) | 82.7% (inactive) | 79.6% (inactive) | -7.97% (inactive) | 87.6 | 79.6 | -5.53% (inactive) | -4.33% (inactive) |
| CCC(=NC(C)c1ccccc1)c1c(O)n(C)c(=O)n(C)c1=O (stereo not given) | 94 | 88% (inactive) | 94% (inactive) | 72.8% (inactive) | 90.7% (inactive) | -14.2% (inactive) | 105 | 90.7 | -2.89% (inactive) | 6.39% (inactive) |
| O=C(CN(C(=O)CCC(=O)Nc1nccs1)c1ccccc1F)NCC1CCCO1 (stereo not given) | 110 | 104% (inactive) | 110% (inactive) | 105% (inactive) | 100% (inactive) | 9.81% (inactive) | 90.4 | 100 | -3.33% (inactive) | 13.1% (inactive) |
| CCOC(=O)c1ccc(NC(=O)CCNc2c(N3CCCC3)c(=O)c2=O)cc1 | 104 | 96.5% (inactive) | 104% (inactive) | 91.6% (inactive) | 98.3% (inactive) | 0.27% (inactive) | 98 | 98.3 | -2.5% (inactive) | 0.18% (inactive) |
| COc1ccc(C2=NOC(C(=O)NC3CCCCC3)C2)cc1OC (stereo not given) | 97.5 | 92% (inactive) | 97.5% (inactive) | 106% (inactive) | 95.9% (inactive) | 11.2% (inactive) | 84.8 | 95.9 | -9.04% (inactive) | 0.95% (inactive) |
| Cn1cccc1Cc1nnc(SCC(=O)Nc2ccc(F)cc2)n1-c1ccc(F)cc1 | 86 | 93% (inactive) | 86% (inactive) | 71.9% (inactive) | 80.2% (inactive) | -9.93% (inactive) | 90.1 | 80.2 | 0% (inactive) | -1% (inactive) |
| CCCC1C(C#N)=C(N)Oc2n[nH]c(C(C)(C)C)c21 (stereo not given) | 106 | 99.5% (inactive) | 106% (inactive) | 95.1% (inactive) | 105% (inactive) | 11% (inactive) | 94.4 | 105 | -6.97% (inactive) | -7.58% (inactive) |
| COC(=O)c1ccc(CNC(=O)COc2ccccc2Br)o1 | 93 | 108% (inactive) | 93% (inactive) | 100% (inactive) | 103% (inactive) | 15% (inactive) | 87.6 | 103 | -3.33% (inactive) | -10% (inactive) |
| O=C(NCc1nnc(SCC(=O)N2CCCCCC2)o1)c1ccco1 | 104 | 100% (inactive) | 104% (inactive) | 101% (inactive) | 111% (inactive) | 18.3% (inactive) | 92.8 | 111 | -4.27% (inactive) | -0.48% (inactive) |
| N#Cc1c(N)nc2c(c1-c1ccncc1)CCCCC2 | 102 | 86.5% (inactive) | 102% (inactive) | 78.2% (inactive) | 90.7% (inactive) | -3.37% (inactive) | 94 | 90.7 | -4.4% (inactive) | 4.43% (inactive) |
| O=C(Cn1nnc(-c2cccs2)n1)OC1CCCCC1 | 94.5 | 104% (inactive) | 94.5% (inactive) | 81.7% (inactive) | 110% (inactive) | 16.9% (inactive) | 93.3 | 110 | -4.93% (inactive) | -3.39% (inactive) |
| CCOC(=O)N1CCN(c2c(NCCCOC(C)C)c(=O)c2=O)CC1 | 97.5 | 90% (inactive) | 97.5% (inactive) | 86.8% (inactive) | 97.5% (inactive) | 7.67% (inactive) | 89.8 | 97.5 | -3.47% (inactive) | -0.98% (inactive) |
| CCc1ccccc1NC(=O)CSc1ncn[nH]1 | 101 | 124% (inactive) | 101% (inactive) | 97.9% (inactive) | 103% (inactive) | 8.47% (inactive) | 94 | 103 | -1.82% (inactive) | -6.33% (inactive) |
| CCOC(=O)CSc1nnc(CCc2nc3ccccc3[nH]2)n1C | 118 | 112% (inactive) | 118% (inactive) | 87.5% (inactive) | 102% (inactive) | 1.34% (inactive) | 101 | 102 | -4.93% (inactive) | -7.78% (inactive) |
| CCCc1nc(N2CCOCC2)c(C#N)c2c1CCCC2 | 81 | 86.5% (inactive) | 81% (inactive) | 81.5% (inactive) | 91.4% (inactive) | -0.135% (inactive) | 91.5 | 91.4 | -0.13% (inactive) | 6.77% (inactive) |

| SMILES | viability [1] [%] | Her2 level [2] | viability [3] | viability [4] | viability [5] | differential viability (reversal) ([6]; H69AR cells + 2 uM doxorubicin) | viability [6, 9] [%] | viability [6, 10] [%] | inhibition [7] | inhibition [8] |
| --- | --- | --- | --- | --- | --- | --- | --- | --- | --- | --- |
| NC(=O)NC(c1ccccc1)c1ccccc1F (stereo not given) | 91 | 106% (inactive) | 91% (inactive) | 91.6% (inactive) | 105% (inactive) | 6.78% (inactive) | 98.3 | 105 | -0.51% (inactive) | -8% (inactive) |
| Cc1cc(NC(=O)COc2cccc3cccnc23)no1 | 93 | 75% (inactive) | 93% (inactive) | 102% (inactive) | 81% (inactive) | 1.54% (inactive) | 79.5 | 81 | -5.47% (inactive) | -2.79% (inactive) |
| COc1ccc(Cn2c(-c3ccco3)nc3oc4ccccc4c(=O)c3c2=O)cc1 | 87.5 | 92.5% (inactive) | 87.5% (inactive) | 101% (inactive) | 98.2% (inactive) | 14.2% (inactive) | 84 | 98.2 | -0.67% (inactive) | 6.45% (inactive) |
| CCC(C)(C(=O)NC1CCCCC1)N(Cc1ccco1)C(=O)c1cnccn1 (stereo not given) | 82 | 98% (inactive) | 82% (inactive) | 88.7% (inactive) | 97.5% (inactive) | 8.25% (inactive) | 89.2 | 97.5 | -0.78% (inactive) | -3.77% (inactive) |
| COc1ccc2c(c1)C1(C)CC(C)(C)N2C(=O)N1c1ccccc1 (stereo not given) | 101 | 89.5% (inactive) | 101% (inactive) | 61.5% (inactive) | 67.3% (inactive) | -16.7% (inactive) | 84 | 67.3 | -5.07% (inactive) | -5.41% (inactive) |
| CC1CCCCC1NC(=O)c1nn(C)c(=O)c2ccccc12 (stereo not given) | 88 | 104% (inactive) | 88% (inactive) | 90.4% (inactive) | 89.2% (inactive) | 13.3% (inactive) | 75.8 | 89.2 | -1.69% (inactive) | -10% (inactive) |
| CC(C)COC(=O)N(C)c1ccc(C(O)(C(F)(F)F)C(F)(F)F)cc1 | 102 | 95% (inactive) | 102% (inactive) | 93.1% (inactive) | 89.8% (inactive) | 3.42% (inactive) | 86.4 | 89.8 | -2.57% (inactive) | -8.57% (inactive) |
| CCn1c(=O)c(C(=O)NCCc2ccccc2)c(O)c2ccccc21 | 99 | 102% (inactive) | 99% (inactive) | 58.8% (inactive) | 61.6% (inactive) | -26% (inactive) | 87.6 | 61.6 | -1.03% (inactive) | -5.17% (inactive) |
| Nn1c(SCC(=O)NC2CCCCC2)nnc1C1CC1 | 102 | 111% (inactive) | 102% (inactive) | 98.4% (inactive) | 103% (inactive) | 0.415% (inactive) | 103 | 103 | -0.52% (inactive) | 10.8% (inactive) |
| CS(=O)(=O)N(CC(=O)O)c1cccc(Cl)c1 | 95 | 120% (inactive) | 95% (inactive) | 115% (inactive) | 95.7% (inactive) | -0.88% (inactive) | 96.6 | 95.7 | 2.11% (inactive) | 2.95% (inactive) |
| c1ccc(-c2nnc(CN3CCC4(CC3)OCCO4)o2)cc1 | 110 | 91.5% (inactive) | 110% (inactive) | 96.9% (inactive) | 98.7% (inactive) | 8.52% (inactive) | 90.2 | 98.7 | -0.79% (inactive) | 14.5% (inactive) |
| CCOC(=O)C1CCN(c2c(Nc3ccc4c(c3)OCCO4)c(=O)c2=O)CC1 | 82.5 | 100% (inactive) | 82.5% (inactive) | 88% (inactive) | 88.4% (inactive) | -0.805% (inactive) | 89.2 | 88.4 | 1.03% (inactive) | 3.17% (inactive) |
| O=C(NCc1ccco1)c1cnc2n(c1=O)CCS2 | 101 | 94.5% (inactive) | 101% (inactive) | 91.3% (inactive) | 89.5% (inactive) | 0.265% (inactive) | 89.2 | 89.5 | 0.78% (inactive) | -1.48% (inactive) |
| Cc1ccc(-c2cc(C(=O)NCc3ccc4c(c3)OCO4)no2)cc1 | 96 | 77% (inactive) | 96% (inactive) | 84.9% (inactive) | 90.8% (inactive) | 5.94% (inactive) | 84.9 | 90.8 | -7.43% (inactive) | -0.33% (inactive) |
| Cc1ccc(S(=O)(=O)CCc2nnc(NC(=O)c3cnccn3)s2)cc1 | 97.5 | 87% (inactive) | 97.5% (inactive) | 116% (inactive) | 99.6% (inactive) | 1.94% (inactive) | 97.6 | 99.6 | -4.13% (inactive) | 3.93% (inactive) |
| CCCC(=O)N1c2ccccc2NC2=C(C(=O)CCC2)C1c1ccc(F)cc1 (stereo not given) | 98.5 | 78% (inactive) | 98.5% (inactive) | 96.9% (inactive) | 91.6% (inactive) | -0.1% (inactive) | 91.7 | 91.6 | -0.14% (inactive) | 3.81% (inactive) |
